Activity calls are given as the source filed them. The rule behind the calls is not given here.
Tests used:
[1] = target: T1, Retinoic acid receptor RXR-alpha (Homo sapiens) (UniProt P19793); assay: Induction of RXRalpha-AD/RXRalpha-BD (unknown origin) homodimerization expressed in human HCT116 cells at 20 to 40 uM after 24 hrs by luciferase reporter gene assay; assay type: cell-based; details: HCT-116
T1 sequence (whole entry): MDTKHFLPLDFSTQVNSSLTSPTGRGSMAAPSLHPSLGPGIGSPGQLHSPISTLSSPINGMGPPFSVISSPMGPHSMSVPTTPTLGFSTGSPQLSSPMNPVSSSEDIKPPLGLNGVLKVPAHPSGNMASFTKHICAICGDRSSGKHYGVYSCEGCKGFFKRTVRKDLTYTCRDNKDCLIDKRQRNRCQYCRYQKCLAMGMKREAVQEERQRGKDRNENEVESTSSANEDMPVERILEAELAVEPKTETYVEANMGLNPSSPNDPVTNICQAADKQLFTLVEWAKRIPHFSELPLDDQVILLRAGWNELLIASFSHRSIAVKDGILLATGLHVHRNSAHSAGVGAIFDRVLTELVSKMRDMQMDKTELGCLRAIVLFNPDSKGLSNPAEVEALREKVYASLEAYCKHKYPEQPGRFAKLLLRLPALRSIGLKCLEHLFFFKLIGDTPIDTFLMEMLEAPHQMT
Method in brief: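 RXR–RXR homodimerization was measured by M2H in HCT-116 cells transfected with RXRα-AD prey, RXRα-BD bait, pFR-luc and Renilla control. […] Firefly luciferase was normalized to Renilla. Three independent experiments, triplicate samples, SD.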

[2] = target: T2, Vitamin D3 receptor (Homo sapiens) (UniProt P11473); assay: Agonist activity at human VDR expressed in human HCT116 cells co-expressing VDRE assessed as XDR3 transcriptional activity at 20 to 40 uM after 24 hrs by luciferase reporter gene assay; assay type: cell-based; details: HCT-116
T2 sequence (whole entry): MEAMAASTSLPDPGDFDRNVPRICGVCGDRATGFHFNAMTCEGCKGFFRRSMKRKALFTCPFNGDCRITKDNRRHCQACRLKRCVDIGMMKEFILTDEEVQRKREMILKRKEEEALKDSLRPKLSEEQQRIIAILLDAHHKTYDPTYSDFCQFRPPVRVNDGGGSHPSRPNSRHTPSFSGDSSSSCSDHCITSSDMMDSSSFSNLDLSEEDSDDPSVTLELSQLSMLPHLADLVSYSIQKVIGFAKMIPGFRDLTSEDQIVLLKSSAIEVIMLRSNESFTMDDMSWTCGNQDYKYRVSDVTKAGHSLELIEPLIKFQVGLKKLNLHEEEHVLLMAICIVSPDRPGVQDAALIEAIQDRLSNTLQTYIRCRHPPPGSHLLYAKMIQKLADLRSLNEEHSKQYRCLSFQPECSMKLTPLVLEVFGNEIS
Method in brief: (§1)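 HCT-116 cells were transfected with a firefly luciferase plasmid holding two copies of the CYP3A4 XDR3 VDRE, plus a Renilla control. From 18 h post-transfection they were exposed to 3.75 x 10^-5 M compound, 10^-10 M 1,25D or DMSO in complete medium for 24 h. Dual-luciferase firefly/Renilla ratio. Three independent experiments, triplicate wells, mean ± SD.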

[3] = target: T2, Vitamin D3 receptor (Homo sapiens); assay: Agonist activity at human VDR expressed in human HCT116 cells assessed as induction of recruitment of DRIP205 at 20 to 40 uM after 24 hrs by mammalian two hybrid system based luciferase reporter gene assay; assay type: cell-based; details: HCT-116
Method in brief: (§2)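 M2H in HCT-116 used a VDR-AD prey with an SRC-1-BD or DRIP205-BD bait (50 ng each), 250 ng pFR-luc and 20 ng pRL-null per well. Cells were treated with 3.75 x 10^-5 M compound, 10^-10 M 1,25D or DMSO for 24 h. Firefly luciferase was normalized to Renilla. Duplicate experiments, triplicate samples, SD.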

[4] = target: T2, Vitamin D3 receptor (Homo sapiens); assay: Agonist activity at human VDR expressed in human HCT116 cells assessed as CYP24A1 transcriptional activity at 20 to 40 uM after 24 hrs by luciferase reporter gene assay; assay type: cell-based; details: HCT-116
Method in brief: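 HCT-116 cells (DMEM, 10% FBS, 37 °C, 5% CO2) plated at 90,000 cells/well ~24 h before transfection with a firefly luciferase reporter carrying the natural human CYP24A1 promoter (2 VDREs) plus Renilla control. Treated 18 h after transfection with 3.75 x 10^-5 M compound, 10^-10 M 1,25D or DMSO for 24 h. Read-out is dual luciferase, firefly/Renilla x10,000. Triplicate wells.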

[5] = target: T2, Vitamin D3 receptor (Homo sapiens); assay: Agonist activity at human VDR expressed in human HCT116 cells assessed as induction of recruitment of SRC-1 at 20 to 40 uM after 24 hrs by mammalian two hybrid system based luciferase reporter gene assay; assay type: cell-based; details: HCT-116; method in brief: as §2
Vitamin D3 receptor = target: T3, Vitamin D3 receptor (Homo sapiens, UniProt P11473); assay: Agonist activity at human VDR expressed in human HCT116 cells co-expressing VDRE assessed as XDR3 transcriptional activity after 24 hrs by luciferase reporter gene assay; assay type: cell-based, HCT-116; method in brief: as §1
T3 sequence (P11473 whole entry): T2 sequence (whole entry)

Activity [1] | Activity [2] | Activity [3] | Activity [4] | Activity [5] | EC50 (Vitamin D3 receptor) [µM] | SMILES
 | Active |  |  |  |  | COc1cc(CCC(=O)/C=C(\O)CCc2ccc(O)c(OC)c2)ccc1O
Active | Active | Active | Active | Active |  | COc1cc(/C=C/C(=O)/C=C(O)/C=C/c2cc(I)c(O)c(OC)c2)cc(I)c1O
Active | Active |  | Active |  |  | O=C(/C=C(O)/C=C/c1ccc(O)c(Br)c1)/C=C/c1ccc(O)c(Br)c1
Active | Active |  | Active |  |  | O=C(/C=C(O)/C=C/c1ccc(O)c(Cl)c1)/C=C/c1ccc(O)c(Cl)c1

Continued, compound first:

SMILES | Activity [1] | Activity [2] | Activity [3] | Activity [4] | Activity [5] | EC50 (Vitamin D3 receptor) [µM]
COc1cc(/C=C/C(=O)/C=C(O)/C=C/c2cc(Br)c(O)c(OC)c2)cc(Br)c1O | Active | Active | Active | Active | Active | 
COc1cc(/C=C/C(=O)/C=C(O)/C=C/c2cc(F)c(O)c(OC)c2)cc(F)c1O |  | Active |  |  |  | 
O=C(/C=C(O)/C=C/c1ccc(O)c(OC(F)(F)F)c1)/C=C/c1ccc(O)c(OC(F)(F)F)c1 | Active | Active | Active | Active | Active | 
O=C(/C=C(\O)CCc1ccc(O)cc1F)CCc1ccc(O)cc1F |  | inactive |  | inactive |  | 
O=C(/C=C(O)/C=C/c1ccc(O)cc1F)/C=C/c1ccc(O)cc1F |  | inactive |  | inactive |  | 
COc1cc(CCC(=O)/C=C(\O)CCc2cc(F)c(O)c(OC)c2)cc(F)c1O |  | inactive |  | inactive |  | 
COc1cc(/C=C/C(=O)/C=C(O)/C=C/c2cc(Cl)c(O)c(OC)c2)cc(Cl)c1O | Active | Active |  | Active |  | 
COc1cc(/C=C/C(=O)CC(=O)/C=C/c2ccc(O)c(OC)c2)ccc1O [CURCUMIN] |  |  | Active | Active | Active | 20

— ChEMBL document CHEMBL2321735, “Synthesis and biological evaluation of halogenated curcumin analogs as potential nuclear receptor selective agonists” (Bioorg Med Chem, 2013)
